# CSN inh: inhibitors of CSN-mediated cullin deneddylation, primary screen, biochemical, fluorescence polarization, uHTS; Purified CSN, SCF-Nedd8-OG deneddylation; hit rate 0.38% among 360,000; AID 651999, 2013; inhibition, % at 12.5 µM;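 active means pattern-corrected inhibition above about 35%, with an unprinted fluorescence ratio check between 0.5 and 1.5, limit read from the data, passing the limit was not always enough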;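 further: 0% = enzyme with substrate and 100% = substrate without enzyme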
#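 assay system = purified human Csn5 enzyme expressed in HEK293T cells | amount = 0.24 nM enzyme | buffer or medium = Tris/NaCl/DTT buffer, pH 7.5 | reagent = 10 nM SCFSkp2-Nedd8OG | compound = one concentration, 12.5 µM, 0.25% DMSO | times = 90 min reaction at room temperature | signal = FP | read-out basis = % inhibition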
# HNF4A DNA FP: change in binding of human HNF4A to DNA, primary screen, biochemical, fluorescence polarization, FITC-DNA. 1 h. activity change, % at 10 µM. hit rate 0.3% among 360,000. AID 1224865, 2016; in the data active means activity change above about 30%, passing the limit was not always enough
# PKA-R1A activ: activators of PKA-R1A holoenzyme, primary screen, biochemical, fluorescence polarization, Cy5-IP20, bovine R1A, mouse PKAc; activation, % at 11.4 µM; PKA-R1A dissociation; scaled: DMSO 0%, 113 µM cGMP 100%; AID 504707, 2011; hit rate 0.083% among 340,000; cAMP-dependent protein kinase type I-alpha regulatory subunit (Bos taurus) + …;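 active means percent activation above the mean of all tested compounds plus 3 SD, cut at about 19% in these data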;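 further: higher means more PKAc released from R1A so a rise in polarization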
# TPT1 inhibitor: Candida albicans TPT1 enzyme inhibitors, primary screen, biochemical, fluorescence polarization; inhibition, % at 5 µM; hit rate 0.81% among 300,000; recombinant caTPT1, FP RNA substrate dephosphorylation; tRNA 2'-phosphotransferase TPT1 (Candida albicans SC5314);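 active means inhibition above the mean of all tested compounds plus 3 SD, set per screening campaign, cut at about 24% in these data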;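 further: plate controls were DMSO alone for no effect and ferristatin control at 100 nM for full effect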
# PKA-R2B activ: activators of PKA-R2B holoenzyme, primary screen, biochemical, fluorescence polarization, Cy5-IP20, human; hit rate 0.079% among 340,000; activation, % at 11.4 µM; cAMP-dependent protein kinase catalytic subunit beta (Homo sapiens) + cAMP-dependent …; PKA-R2B holoenzyme dissociation; R2B truncated from residue 108, S112A mutant; 0% DMSO only, 100% 113 µM cGMP;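 active means activation above a cutoff set at the mean over all compounds plus 3 SD, cut at about 18% in these data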;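 further: higher means more holoenzyme dissociation and a rise in polarization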
# Rpn11 inh: Rpn11 (PSMD14) deubiquitinase inhibitors, primary screen, biochemical, fluorescence polarization, uHTS; calls only at 20 µM; 26S proteasome non-ATPase regulatory subunit 14 (Homo sapiens), O00487; AID 588493, 2011; human 26S proteasome, Ub4-pepOG fluorescence polarization; 20S core pre-blocked with epoxomicin; hit rate 0.59% among 360,000;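 active means inhibition at 20 µM, scaled to each plate's controls, above about 33%, limit read from the data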
# Target sequence (O00487 whole entry, looked up): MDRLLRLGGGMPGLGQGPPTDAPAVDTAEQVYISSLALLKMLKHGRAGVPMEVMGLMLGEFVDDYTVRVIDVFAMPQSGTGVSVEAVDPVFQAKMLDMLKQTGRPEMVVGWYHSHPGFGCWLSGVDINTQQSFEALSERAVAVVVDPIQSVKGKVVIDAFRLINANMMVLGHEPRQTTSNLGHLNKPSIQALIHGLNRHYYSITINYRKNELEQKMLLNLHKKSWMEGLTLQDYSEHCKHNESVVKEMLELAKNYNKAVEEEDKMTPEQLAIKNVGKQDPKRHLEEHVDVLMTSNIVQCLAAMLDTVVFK
# caTPT1 confirm: Candida albicans TPT1 inhibitors, confirmation, biochemical, fluorescence polarization, triplicate. shares compounds with TPT1 inhibitor. recombinant caTPT1, RNase T1 coupled. hit rate 74% among 2,400. AID 2149, 2009. inhibition, % at 5 µM;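 active means inhibition above the primary screen limit, the mean inhibition of all tested compounds plus 3 SD, cut at about 25% in these data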
# RNase T1 inh: RNase T1 inhibitors, counter-screen for TPT1 inhibitor project, biochemical, fluorescence polarization. shares compounds with TPT1 inhibitor. inhibition, % at 5 µM. hit rate 83% among 2,400. RNase T1 cleavage, 1536-well;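 active means inhibition above the solvent-only control well mean plus 3 SD, limit set per screening run, cut at about 23% in these data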;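 further: plate controls were DMSO wells with enzyme for no effect and wells without RNase T1 for full effect; inhibitors block cleavage so intact labeled substrate keeps polarization high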
# Target sequence (P00651 whole entry, looked up): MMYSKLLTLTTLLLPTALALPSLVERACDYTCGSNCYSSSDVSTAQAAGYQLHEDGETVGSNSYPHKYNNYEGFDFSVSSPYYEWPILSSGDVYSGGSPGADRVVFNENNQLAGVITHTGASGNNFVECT
# * marks the source's active call; other numbers are inactive results; i = inactive; nt = no result shown; + = active, no number; ! = not active in a repeat. An excerpt weighted towards active compounds, which were near 1.6% of everything screened.
SMILES,CSN inh,HNF4A DNA FP,PKA-R1A activ,TPT1 inhibitor,PKA-R2B activ,Rpn11 inh,caTPT1 confirm,RNase T1 inh
O=c1[nH]c(=S)[nH]c2c1[C@H](C1CC1)O[C@H](CCc1ccccc1)C2,-4.7,-8.4,nt,nt,nt,nt,nt,nt
Cc1c2cnn(CC(=O)NCCCN3CCCCC3C)c(=O)c2c(C)n1Cc1ccccc1 (stereo unspecified),6.7,10.9,5.9,24.2*,-3.8,i,36.3*,44.1*
O=C(Nc1cccc(S(=O)(=O)N2CCCCC2)c1)C1CC1,2.1,4.4,-7.7,nt,-5.3,i,nt,nt
O=S(=O)(c1cc(Cl)cc(Cl)c1)N1CCC2CC1c1cc(Cl)ccc12 (stereo unspecified),-1.8,0.2,9.3,nt,-13.9,i,nt,nt
CN(C)c1ccc(/C=c2\sc3n(c2=O)CCCN=3)cc1,25.5,25.8,1.6,102.7*,4.9,nt,42.1*,58.6*
CCCCNC(=O)c1cc(-c2ccccc2)sc1N,6.4,14.8,nt,nt,nt,nt,nt,nt
CC(C)(C)c1ccc(/C=C2/SC(N3CCCC3)=NC2=O)cc1,0.6,-1.8,nt,2.5,nt,i,nt,nt
COc1ccc(OC)c(/C=C2\Oc3cc(OCC(=O)N4CCC(C(=O)O)CC4)ccc3C2=O)c1,2.5,3.4,-2.2,29.2*,-1.0,i,47.6*,56.6*
O=C(N/N=C/c1cc(Br)cc(Br)c1O)c1cccc(S(=O)(=O)N2CCOCC2)c1,96.6,84.7,-8.0,47.9*,-5.9,nt,55.0*,53.5*
COc1ccc(/C=C2\Oc3cc(OC(=O)N4CCOCC4)ccc3C2=O)c(OC)c1,44.0*,99.4*,2.5,111.2*,3.5,i,44.1*,64.7*
COc1cc(/C=C2\SC(=S)N(CCC(=O)Nc3ccc(O)cc3)C2=O)cc(OC)c1OC,-1.7,2.4,-10.1,-0.3,-8.3,i,nt,nt
CCCCC(CCCC)=N/N=C/c1c(O)n(CC)c2cc(C3=NNC(=O)CC3)ccc12,-2.5,19.9,1.3,33.9*,-2.0,nt,16.7,21.9*
COc1ccc(C(=O)c2sc3nc(-c4ccccc4)ccc3c2N)cc1,6.0,28.4,3.5,82.2*,-2.5,+,85.3*,91.8*
O=C(Nc1cccc(C(F)(F)F)c1)c1cc(-c2ccc(F)cc2)on1,1.5,0.6,1.8,-2.7,2.6,i,nt,nt
CC12CC(NC(=O)N1c1cccc(C(=O)N3CCCCC3)c1)c1ccccc1O2 (stereo unspecified),-1.8,0.3,-5.0,-2.3,-2.0,i,nt,nt
COc1cc(C2C3CN(C)CC=C3C(C#N)=C(N)C2(C#N)C#N)ccc1OC(C)C (stereo unspecified),-8.7,-34.3,-7.3,4.4,14.9,i,nt,nt
CCOc1ccc2nc(SCC(=O)NNC(=O)c3ccco3)c(C)cc2c1,0.3,4.7,13.9,0.9,-3.9,i,nt,nt
Cc1ccc(-n2c(O)c(/C=C3/C(c4ccccc4)=Nc4ccccc43)c(=O)[nH]c2=O)cc1,-11.3,4.2,-6.5,5.9,-2.5,i,nt,nt
Cc1ccc2oc(=O)c3cc(C(=O)NCCCN4CCN(C)CC4)sc3c2c1,3.2,4.7,-11.7,-0.2,9.2,i,nt,nt
CCC(C)N(C(=O)Cn1cnc2c1c(=O)n(C)c(=O)n2C)C1CCS(=O)(=O)C1 (stereo unspecified),-0.7,1.7,3.2,0.9,3.3,i,nt,nt
CN1CCC/C1=C/C=C1\SC(=S)NC1=O,7.8,-4.8,7.5,145.9*,-4.3,nt,153.9*,140.4*
Oc1ccc(/C=N/Nc2nc(-c3cccnc3)nc3ccccc23)c(O)c1,9.1,35.6*,3.3,45.7*,-4.8,nt,59.3*,68.6*
Cc1cccc(N=Cc2[nH]c3ccc(Br)c(Cl)c3c2O)c1,-3.0,54.2,-5.4,112.5*,6.9,i,72.8*,76.9*
CCOC(=O)/C=c1\s/c(=C\c2c(OCC)ccc3ccccc23)c(=O)n1CC(=O)NCC1CCCO1 (stereo unspecified),8.6,15.2,0.1,24.7*,3.7,nt,18.7,32.2*
N=C(N)SCc1nc2ccccc2c(=O)n1-c1ccccc1,2.2,15.5,-6.9,26.4*!,-10.6,i,28.3*,36.6*
SMILES,CSN inh,HNF4A DNA FP,PKA-R1A activ,TPT1 inhibitor,PKA-R2B activ,Rpn11 inh,caTPT1 confirm,RNase T1 inh
CCOc1ccc(N2C(=O)S/C(=C\c3ccc(O)c(OC)c3)C2=O)cc1,4.7,10.9,7.1,65.9*,3.2,i,48.1*,57.9*
CN(C)c1ccc(/C=C2/SC(=O)N(CCN=C3NS(=O)(=O)c4ccccc43)C2=O)cc1,4.4,10.9,-5.9,32.9*,0.5,i,27.8*,38.0*
CCOc1cccc(/C=N/NS(=O)(=O)c2ccc(C)c([N+](=O)[O-])c2)c1O,0.4,-7.3,-5.9,94.3*,1.4,i,1.4,6.0
COc1ccc(Cn2c(O)cc(=O)[nH]c2=O)cc1,15.1,0.5,-4.7,26.4*,-6.5,i,21.4,27.8*
CC1CCN(S(=O)(=O)c2cccc(C(=O)NC3CCS(=O)(=O)C3)c2)CC1 (stereo unspecified),-3.1,-1.3,5.1,nt,4.1,i,nt,nt
COc1ccc(-n2c(O)c(/C=N/NS(=O)(=O)c3ccc(C)c([N+](=O)[O-])c3)c3ccccc3c2=O)cc1OC,148.1,171.8,-1.1,100.0*,-0.1,nt,113.8*,112.5*
CCC1Oc2ccccc2N(CC(=O)NC2CCCCC2)C1=O (stereo unspecified),0.0,1.6,0.4,-5.4,-3.7,i,nt,nt
COc1ccc(NC(=O)CSc2nnc(CN3CCOCC3)n2C)cc1Cl,0.7,-6.3,-0.1,-1.6,-16.2,i,nt,nt
Cc1ccc(C(=O)/C=C/c2cn(CC(O)CN3CCOCC3)c3ccccc23)cc1 (stereo unspecified),13.7,24.5,-1.6,47.1*,2.2,nt,46.0*,56.6*
COc1ccc(CC(=O)c2ccc(OC)c(OC)c2C)cc1OC,4.7,1.4,2.5,0.6,-1.2,i,nt,nt
CCOC(=O)C1=C(C)NC(=O)NC1c1ccc(NC(C)=O)cc1 (stereo unspecified),0.2,5.7,-12.1,2.0,-1.9,i,nt,nt
